This is a sample that favours compounds with a hit; in the whole collection about 4.7% have one here.
ADAM10 inh = human ADAM10 inhibitors, primary screen, biochemical, QFRET, HTS | AID 720582, 2013 | recombinant ADAM10, EDANS/DABCYL FRET peptide cleavage, 3 h | Disintegrin and metalloproteinase domain-containing protein 10 (Homo sapiens), O14672 | actives 0.62% (n = 370,000) | inhibition, % at 7 µM;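 active means inhibition above a per-campaign cutoff equal to the mean of compounds falling between control-based bounds plus 3 SD, cut at about 20% in these data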;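 further: 0% = DMSO wells while the 100% control is not disclosed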
Target sequence (O14672 214-748 limits assumed): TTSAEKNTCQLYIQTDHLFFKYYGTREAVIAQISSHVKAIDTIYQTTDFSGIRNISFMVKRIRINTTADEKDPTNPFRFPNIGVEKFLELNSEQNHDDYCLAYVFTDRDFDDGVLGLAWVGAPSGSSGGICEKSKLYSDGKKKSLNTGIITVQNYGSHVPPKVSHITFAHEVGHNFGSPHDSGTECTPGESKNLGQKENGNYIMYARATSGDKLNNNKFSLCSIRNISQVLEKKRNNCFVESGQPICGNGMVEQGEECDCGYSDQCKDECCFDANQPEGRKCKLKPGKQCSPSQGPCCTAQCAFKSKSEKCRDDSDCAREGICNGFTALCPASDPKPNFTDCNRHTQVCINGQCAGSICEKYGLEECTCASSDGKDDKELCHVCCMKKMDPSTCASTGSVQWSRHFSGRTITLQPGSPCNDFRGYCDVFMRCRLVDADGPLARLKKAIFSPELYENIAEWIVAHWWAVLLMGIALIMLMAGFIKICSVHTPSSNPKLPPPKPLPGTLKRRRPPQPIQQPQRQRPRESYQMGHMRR
SKN-1 block = suppressors of acrylamide-induced Pgst-4::GFP reporter in worms, primary screen, SKN-1 inhibitor project, whole organism, uHTS, GFP/RFP fluorescence ratio, strain VP596. C. elegans VP596 Pgst-4::GFP/RFP ratio, 24 h. inhibition, % at 21.8 µM. actives 0.49% (n = 360,000);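 active means interference check ratio from 0.5 to 1.5 plus GFP to RFP signal ratio inhibition reaching or exceeding a fixed threshold, cut at about 30% in these data, passing the limit was not always enough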
NR3A LBD binder = binders of NR3A ligand-binding domain, primary screen, biophysical, differential scanning fluorimetry, uHTS; AID 1259313, 2017; actives 2.5% (n = 340,000); NR3A LBD differential scanning fluorimetry, Tm shift; 0% = protein alone, 100% = glycine-bound protein; Glutamate receptor ionotropic, NMDA 3A (GRIN3A) ligand-binding domain; Tm shift relative to glycine control, % at 25 µM;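 active means melting temperature shift of at least 10% of the positive control shift, at one fixed dose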
MPTP block = mitochondrial permeability transition pore inhibitors, primary screen, biochemical, isolated mouse mitochondria, absorbance. Ca2+ swelling absorbance, 30 min. AID 602449, 2012. inhibition, % at 10 µM. actives 1.4% (n = 360,000);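 active means inhibition of 50% or more, scaled per plate between neutral and stimulator controls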;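 further: 0% = DMSO wells given calcium and 100% = 1 mM EGTA wells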
ADAM17 inh = ADAM17 inhibitors, primary screen, biochemical, QFRET; inhibition, % at 6.95 µM; actives 0.83% (n = 370,000); recombinant ADAM17, EDANS/DABCYL FRET peptide cleavage; Disintegrin and metalloproteinase domain-containing protein 17 (Homo sapiens), P78536;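 active means inhibition above the mean of compounds lying between control limits plus 3 SD, set per campaign, cut at about 8.5% in these data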;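 further: 0% = DMSO-only wells as the low control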
MT1-MMP act inh = blockers of MT1-MMP proenzyme processing, primary screen, HT1080 RFP-PRO-GFP cells, GFP/RFP fluorescence | GFP/RFP ratio fluorescence, overnight; percent of plate control window, DMSO zero | GFP/RFP ratio change, % at 20 µM | Matrix metalloproteinase-14 (Homo sapiens), P50281 | AID 651647, 2012 | actives 0.061% (n = 360,000);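 active means GFP/RFP ratio change of at least 30% with cell ATP level not reduced by more than half and red fluorescence within 50% of control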
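Assay system: RFP-PRO-GFP reporter HT1080 cells; read-out basis: GFP/RFP fluorescence ratio; benchmarks: DMSO wells and RFP-L50D-GFP cells; doses: 20 µM single dose, 1% DMSO; schedule: overnight cell settling, then overnight compound exposure, 37 °C, 5% CO2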
* marks the source's active call; other numbers are inactive results.

For Cc1ccc2[nH]c(-c3cccc(F)c3)cc(=O)c2c1 the results were ADAM10 inh -77.5, SKN-1 block 5.3, NR3A LBD binder -1.4, MPTP block -1.2, ADAM17 inh -23.9 and MT1-MMP act inh 19.3.
For Cc1cc(NC(=O)c2sc(Nc3cccc(C(F)(F)F)c3)nc2N)no1 the results were ADAM10 inh 7.5, SKN-1 block 2.5, NR3A LBD binder 19.9*, MPTP block 13.5, ADAM17 inh 0.3 and MT1-MMP act inh 7.8.
CC1CCc2sc(NC(=S)NC(=O)c3ccccc3)c(C#N)c2C1 (centres undefined) was read as ADAM10 inh -1.7, SKN-1 block 15.2, NR3A LBD binder 22.5*, MPTP block 17.8, ADAM17 inh 0.1 and MT1-MMP act inh -4.0.
For NC(=O)CSc1nnc(NC(=O)C2CC(=O)N(c3ccc(F)cc3)C2)s1 (centres undefined) the results were ADAM10 inh 3.6, SKN-1 block 12.7, NR3A LBD binder -2.0, MPTP block 0.8, ADAM17 inh 4.5 and MT1-MMP act inh -3.5.
`O=C(/C=C/c1ccc([N+](=O)[O-])cc1)c1cccnc1` gave ADAM10 inh 1.1, SKN-1 block 10.9, NR3A LBD binder 23.5*, MPTP block 0.2, ADAM17 inh -3.5 and MT1-MMP act inh 3.2.
`Cc1ccc2[nH]c(C(=O)N/N=C/c3ccccc3O)c(C)c2c1` gave ADAM10 inh -9.8, SKN-1 block -10.1, NR3A LBD binder 19.5*, MPTP block 6.6, ADAM17 inh -7.6 and MT1-MMP act inh -13.0.
Screening CCn1c(SCc2ccc(OC)cc2)nnc1-c1ccncc1 returned ADAM10 inh -2.5, SKN-1 block 2.9, NR3A LBD binder -0.7, MPTP block -0.2, ADAM17 inh -3.7 and MT1-MMP act inh 0.2.
For CCOc1ccc(N2CC(C(=O)NCc3ccc(C)n3C)CC2=O)cc1 (centres undefined) the results were ADAM10 inh 2.1, SKN-1 block 3.8, NR3A LBD binder 0.2, MPTP block 0.4, ADAM17 inh -3.6 and MT1-MMP act inh -1.5.
`CCOC(=O)c1nn(-c2ccc(Cl)cc2)c2nnc(Cc3ccccc3)c(=O)n12` gave ADAM10 inh 6.0, SKN-1 block 16.9, NR3A LBD binder 10.2*, MPTP block -16.7, ADAM17 inh 0.3 and MT1-MMP act inh -1.5.
Screening O=C(Nc1ccc2[nH]c(=S)sc2c1)c1ccccc1 returned ADAM10 inh 5.4, SKN-1 block 4.8, NR3A LBD binder 21.1*, MPTP block -2.9, ADAM17 inh -1.1 and MT1-MMP act inh 3.6.
`Cc1ccc(S(=O)(=O)c2cc3ccc(O)cc3oc2=O)cc1C` gave ADAM10 inh inactive, SKN-1 block 9.8, NR3A LBD binder -2.7, MPTP block -0.5, ADAM17 inh inactive and MT1-MMP act inh 3.9.
Screening Cn1ccsc1=NC(=O)c1ccc(OC(F)(F)F)cc1 returned ADAM10 inh -1.9, SKN-1 block 51.3*, NR3A LBD binder 5.3, MPTP block 0.6, ADAM17 inh -0.2 and MT1-MMP act inh -4.1.
Screening COc1ccc(Nc2nc(-c3cccc([N+](=O)[O-])c3)nc3ccccc23)c(OC)c1 returned ADAM10 inh -4.0, SKN-1 block -6.8, NR3A LBD binder 20.7*, MPTP block 1.2, ADAM17 inh -3.8 and MT1-MMP act inh -1.8.
`COc1ccc(CN(C(=O)CO/N=C/c2ccccc2)c2ccccc2C(=O)O)cc1` gave ADAM10 inh -2.9, SKN-1 block -15.8, NR3A LBD binder -3.1, MPTP block -0.1, ADAM17 inh -2.9 and MT1-MMP act inh -3.9.
For Cc1ccc(N2C(=O)CC(N(CCc3ccccc3)C(=S)Nc3ccc(N(C)C)cc3)C2=O)cc1 (centres undefined) the results were ADAM10 inh -0.5, SKN-1 block 20.1, NR3A LBD binder 5.9, MPTP block 0.0, ADAM17 inh 2.5 and MT1-MMP act inh -5.7.
For Cc1cc(C(=O)CSc2nnc(-c3cccs3)n2Cc2ccccc2)c(C)n1C the results were ADAM10 inh 0.0, SKN-1 block 35.8*, NR3A LBD binder -0.7, MPTP block 1.0, ADAM17 inh 1.1 and MT1-MMP act inh -5.4.
C=C(C)COc1ccc(-c2ncncc2-c2ccccc2OC)c(O)c1 was read as ADAM10 inh 2.1, SKN-1 block 7.3, NR3A LBD binder 1.2, MPTP block 0.4, ADAM17 inh 2.1 and MT1-MMP act inh -3.5.
Screening CCOc1ccc(-c2c(C(=O)N/N=C/c3ccc(C)cc3)nnn2-c2nonc2N)cc1 returned ADAM10 inh 8.1, SKN-1 block 11.4, NR3A LBD binder 7.1, MPTP block 3.9, ADAM17 inh 3.4 and MT1-MMP act inh -2.2.
For Nc1c(C(=O)Nc2ccc(Br)cc2)sc2nc(-c3ccco3)ccc12 the results were ADAM10 inh -180.1, SKN-1 block 11.6, NR3A LBD binder 7.9, MPTP block 1.7, ADAM17 inh -51.5 and MT1-MMP act inh -26.3.
Cc1ccc(NS(=O)(=O)c2cc(NC(=O)c3cc4c(s3)CCCC4)ccc2C)c(C)c1 was read as ADAM10 inh -5.7, SKN-1 block 4.4, NR3A LBD binder 24.7*, MPTP block 30.5, ADAM17 inh -3.5 and MT1-MMP act inh -13.6.
Cc1c(C(=O)NCCCN2CCOCC2)sc2nc(-c3ccccc3)cn12 was read as ADAM10 inh -11.0 and ADAM17 inh -0.7.
Cn1cc(/C=C2\SC(=S)N(NC(=O)c3cccc(Cl)c3)C2=O)c2ccccc21 was read as ADAM10 inh 3.2, SKN-1 block 18.2, NR3A LBD binder 19.6*, MPTP block 5.7, ADAM17 inh -2.0 and MT1-MMP act inh -177.3.
`O=C(NCc1ccncc1)c1ccc(Cl)c(S(=O)(=O)N2CCOCC2)c1` gave ADAM10 inh 0.2, SKN-1 block -10.1, NR3A LBD binder 321.5*, MPTP block 3.8, ADAM17 inh -4.9 and MT1-MMP act inh 2.1.
CCOC(=O)CNC(=O)c1cc(OC)cc(OC)c1 was read as ADAM10 inh -0.8, SKN-1 block 10.3, NR3A LBD binder -1.4, MPTP block -0.4, ADAM17 inh 1.4 and MT1-MMP act inh 7.1.
